Hits are enriched below; roughly 4.2% of the tested compounds scored in any of these assays.
FXN GAA850 act = frataxin GAA850 promoter activation; HEK293 lucGAA850 FXN promoter luciferase reporter, 24 h; percent of 10 µM SAHA response; activation, % at 6 µM; 360,000 compounds, 0.56% hits; AID 540364;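 active = activation above the average of all compounds screened plus 3 SD, cutoff fixed separately per campaign, cut at about 7.5% in these data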;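 also: 0% = DMSO wells and 100% = 10 µM SAHA wells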
CTSL1 counter-1 = cathepsin L1 inhibition, PFM18AAP counter-screen; recombinant F. hepatica cathepsin L1, Z-Leu-Arg-MCA fluorescence; inhibition, % at 5.96 µM; 300,000 compounds, 0.49% hits; AID 1906;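 active = inhibition above the mean of all tested compounds plus 3 SD, set per screening campaign, cut at about 17% in these data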;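 also: 0% = plate median of test compound wells and 100% = 1 µM Z-Phe-Ala-diazomethylketone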
PfM18AAP inh-1 = PfM18AAP enzyme inhibition; 290,000 compounds, 1.2% hits; inhibition, % at 7.35 µM; recombinant PfM18AAP, H-Glu-NHMec fluorogenic cleavage;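 active = inhibition above the campaign mean inhibition over all tested compounds plus 3 SD, cut at about 28% in these data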;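 also: 0% = plate median of test compound wells and 100% = 2 mM ZnCl2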
AHR activator = activators of human aryl hydrocarbon receptor; P35869; activation, % at 5 µM; AID 2796; AHR-responsive luciferase reporter cells, luminescence; 320,000 compounds, 2.5% hits; in the data active = activation above about 47%;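 also: 0% = vehicle wells and 100% = reference agonist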
HDAC3 inh = blocks human histone deacetylase 3; O15379; recombinant HDAC3, fluorogenic peptide/trypsin coupled, fluorescence; inhibition, % at 8.3 µM; 320,000 compounds, 0.15% hits; in the data active = inhibition above about 26%, passing the limit was not always enough
SENP1 FRET inh = SENP1 (human) catalytic domain inhibition; AID 624204; recombinant SENP1 catalytic domain, CyPet-SUMO1-YPet FRET cleavage; Q9P0U3; inhibition, % at 10 µM; 360,000 compounds, 0.21% hits;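 active = inhibition at least 30% at 10 µM, raw YFP signal under a set limit, fluorescence ratio 0.5 to 1.5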;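 also: 0% = enzyme with DMSO and 100% = no enzyme wells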
Target sequence (Q9P0U3 419-644 limits assumed): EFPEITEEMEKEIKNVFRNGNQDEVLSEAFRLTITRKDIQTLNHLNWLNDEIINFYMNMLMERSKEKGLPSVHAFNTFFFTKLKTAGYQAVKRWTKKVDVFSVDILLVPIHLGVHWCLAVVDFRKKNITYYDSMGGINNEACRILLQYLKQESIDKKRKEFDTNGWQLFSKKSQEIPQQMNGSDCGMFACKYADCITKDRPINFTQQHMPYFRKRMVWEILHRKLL
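Compound: 10 µM single point, 0.5% DMSO; Test system: hSENP1 catalytic domain, recombinant; Timing: 50 min reaction at room temperature; Technique: FRET, CFP and YFP emission; Control set: no-enzyme wells low, DMSO-plus-enzyme wells high control.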
PfM18AAP inh-2 = PfM18AAP inhibition, confirmation. shares compounds with PfM18AAP inh-1. recombinant PfM18AAP, H-Glu-NHMec fluorogenic cleavage. inhibition, % at 7.35 µM. 2,400 compounds, 28% hits;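 active = mean inhibition over replicate wells above the hit cutoff set for the earlier primary screen, cut at about 29% in these data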;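 also: 0% = median of test compound wells and 100% = 2 mM ZnCl2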
CTSL1 counter-2 = Cathepsin L (human) inhibition, confirmation; purified cathepsin L1, Z-Leu-Arg-MCA fluorescence; 2,400 tested, under 10 active; shares compounds with PfM18AAP inh-1; inhibition, % at 5.96 µM;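 active = average inhibition across replicates above the hit cutoff set in the earlier primary screen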;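 also: 0% = median of test compound wells and 100% = Z-Phe-Ala-diazomethylketone 1 µM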
Target sequence (P07711 whole entry, looked up): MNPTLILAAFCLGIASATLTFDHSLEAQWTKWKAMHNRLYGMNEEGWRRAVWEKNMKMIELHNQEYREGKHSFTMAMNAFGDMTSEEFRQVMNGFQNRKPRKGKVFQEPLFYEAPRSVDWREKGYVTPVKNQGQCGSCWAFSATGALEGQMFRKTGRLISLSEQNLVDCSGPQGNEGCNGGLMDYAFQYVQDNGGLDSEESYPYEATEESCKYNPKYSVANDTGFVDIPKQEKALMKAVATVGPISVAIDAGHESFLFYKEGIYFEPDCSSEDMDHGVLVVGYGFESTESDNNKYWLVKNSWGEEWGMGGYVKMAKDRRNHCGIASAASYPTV
Starred values were filed as active, the others as inactive; ? = inconclusive; . = no result shown.

SMILES | FXN GAA850 act | CTSL1 counter-1 | PfM18AAP inh-1 | AHR activator | HDAC3 inh | SENP1 FRET inh | PfM18AAP inh-2 | CTSL1 counter-2
COc1ccccc1NS(=O)(=O)c1ccc(C)c(C(=O)NCC(c2cccs2)N2CCOCC2)c1 (centres undefined) | -1 | . | . | . | . | -1 | . | .
NS(=O)(=O)c1ccc(NNC(=O)c2cccs2)cc1 | -1 | -1 | 55* | 1 | 10 | 2 | 36* | 2
CCOC(=O)c1csc(NC(=O)C2=COCCO2)n1 | 1 | 1 | -4 | 5 | -2 | 1 | . | .
COc1ccc(C2CC(c3ccc(Br)cc3)=NN2C(=S)Nc2ccccc2)cc1 (centres undefined) | 3 | -1 | 42* | -1 | -4 | -3 | -20 | 9
O=C(COC(=O)CCC1CCCC1)Nc1cccc(S(=O)(=O)N2CCOCC2)c1 | 1 | 1 | . | 0 | . | 3 | . | .
COc1ccc(OC)c(/C(C)=N/Nc2ccc(C(=O)O)cc2)c1 | 0 | 5 | 27 | -4 | ? | 1 | . | .
CCCCc1c(O)nc(SCC(=O)Nc2ccc(OC)cc2)n(-c2ccc(C)c(C)c2)c1=O | 1 | . | . | . | . | 2 | . | .
COc1cc(OC)c(C2CC(=O)N3CN(c4ccccc4)CSC3=C2C#N)cc1OC (centres undefined) | -3 | 1 | 39* | -3 | 42* | -28 | 19 | 3
CC(=O)c1ccc(S(=O)(=O)N2CCN(CC(=O)Nc3ccccc3C(=O)NC3CC3)CC2)cc1 | 1 | . | . | 0 | 3 | 2 | . | .
Cc1ccc(C(=O)Nn2cnnc2)cc1[N+](=O)[O-] | 1 | 3 | 43* | 1 | -1 | 1 | 39* | -5
CC(C)C(=O)N(c1cc2sc(=O)oc2c2ccccc12)S(=O)(=O)c1cccs1 | 4 | 5 | -37 | 22 | -4 | 4 | . | .
Cc1cc(C)n(-c2nc3ccccc3c(=O)n2OCC(=O)OCc2ccccc2)n1 | 0 | . | -9 | . | . | 1 | . | .
N#CCC(=O)N/N=C/c1ccc(OC2CSC2)cc1 | 1 | -1 | 40* | 1 | 7 | 1 | -12 | 0
CN1CCN(C(=S)c2ccc(Br)cc2)CC1 | 1 | 2 | 47* | 4 | 9 | 2 | 6 | -1
NC(=O)c1cc(Cc2ccccc2)sc1NC(=O)c1ccco1 | 5 | -1 | 35* | 1 | 3 | -6 | -21 | 6
CC(=O)C1=C(O)C(=O)N(c2nccs2)C1c1ccc(F)cc1 (centres undefined) | 1 | 3 | 0 | -3 | 11 | -57 | . | .
Cc1c(C(=O)Nn2cnnc2)oc2ccccc12 | 2 | -4 | 81* | 5 | 2 | -1 | 76* | -3
Cc1ccc(C)c(C(=O)n2cnnc2N)c1 | 1 | -3 | 35* | 2 | -5 | 3 | 51* | -2
CC(=O)Oc1cc2cccc(OC(C)=O)c(=O)c2c(OC(C)=O)c1OC(C)=O | 0 | -5 | 53* | 2 | 9 | 4 | 30* | -11
CCC(c1nnc(SCC(=O)Nc2nnc(-c3ccccc3)o2)o1)N(C)C (centres undefined) | 0 | -3 | 69* | 2 | 2 | 5 | 35* | 2
O=C1C=CN(C2OC(CO)C(O)C2O)C(=O)C1 (centres undefined) | -2 | . | . | . | . | 1 | . | .
CC(C)(C)c1ccc(CC(=O)N2CCC2(C)C(=O)N2CCCCC2)cc1 (centres undefined) | 0 | . | . | . | . | 1 | . | .
CC1(c2ccc([N+](=O)[O-])cc2)Nc2ccccc2S1 (centres undefined) | 4 | 3 | 35* | 19 | -1 | 5 | -29 | 0
O=C(CSc1nc2ccccc2[nH]1)Nc1ccccc1F | 3 | -2 | -2 | 2 | 2 | 1 | . | .
CCOC(=O)[C@]12CCCC=C1N(Cc1ccccc1)C(=O)[C@H](CC(=O)N1CCCC1)C2 | . | . | . | . | . | 3 | . | .
SMILES | FXN GAA850 act | CTSL1 counter-1 | PfM18AAP inh-1 | AHR activator | HDAC3 inh | SENP1 FRET inh | PfM18AAP inh-2 | CTSL1 counter-2
COC(=O)c1ccc(C(=O)OC)c(=O)[nH]1 | 1 | 4 | 18 | -1 | -20 | -2 | -62 | 3
CC(=O)Nc1ccc(-n2cnnn2)cc1 | -1 | 0 | 1 | 0 | -1 | 2 | . | .
C/C(=N\NC(=O)c1ccc(O)cc1)c1ccc(N2CCOCC2)cc1 | 5 | 0 | 1 | 3 | -5 | 0 | . | .
O=C(Cc1ccc(NC(=O)C2CCN(C(=O)C3CC3)CC2)cc1)Nc1cccc(C(=O)N2CCCCC2)c1 | -2 | . | . | . | . | 3 | . | .
Cc1ccc(N2C(=O)C3Sc4[nH]c(=O)sc4C(c4ccccc4)C3C2=O)cc1 (centres undefined) | -2 | 0 | 24 | 3 | 3 | 3 | . | .
COc1ccc(NC(=O)NNC(=O)c2ccc3ccccc3c2O)cc1OC | 0 | -3 | 39* | 2 | . | -4 | 12 | -1
CCCOc1ccc(-c2nc(OCC)c3ccccc3n2)cc1 | 1 | -2 | 3 | 13 | -1 | 0 | . | .
O=c1cc(COc2ccccc2[N+](=O)[O-])nc2sccn12 | . | -1 | -15 | 21 | 2 | . | . | .
CC(=O)c1c(C)nc(C)nc1NC(=O)Cc1ccccc1 | 1 | -2 | 1 | 3 | 3 | 4 | . | .
CC(=O)NN1C(=O)c2ccccc2NC1c1ccccc1O (centres undefined) | 0 | -2 | 42* | 1 | -13 | -7 | 12 | -2
O=C(CN1CCN(S(=O)(=O)c2cccc(Cl)c2)CC1)NCC1(N2CCOCC2)CCCCC1 | -2 | . | . | -1 | . | 1 | . | .
CCOC(=O)c1ccc(N(C(=O)c2ccco2)C(C(=O)NC2CCCC2)c2ccncc2)cc1 (centres undefined) | 1 | -13 | 9 | -1 | 1 | -3 | . | .
Cn1c(CNC(=O)CNC(=O)c2ccc(F)cc2)cc(=O)n(C)c1=O | 3 | -5 | -7 | 1 | -4 | -6 | . | .
O=C(COC(=O)c1cnccn1)c1ccc([N+](=O)[O-])cc1 | 1 | -4 | 40* | 0 | 1 | 1 | 0 | 0
Cc1ccccc1OCC(=O)Nc1ccc(N2CCN(C)CC2)c(Cl)c1 | 5 | -2 | 8 | -3 | -4 | 1 | . | .
O=C(Nc1ccccc1)C1CCN(S(=O)(=O)c2ccc3c(c2)OCCO3)CC1 | 1 | 0 | . | 1 | 3 | 4 | . | .
C=CCNC(=S)NNC(=O)c1cc(O)ccc1O | 1 | -3 | 39* | 3 | -4 | 1 | 29* | -8
c1ccc2c(c1)NCC1CCCN21 (centres undefined) | -2 | -10 | 37* | 12 | 0 | 2 | -70 | -4
Cc1ccc(S(=O)(=O)N2CCOCC2)cc1NC(=O)CN1CCN(c2ccc(O)cc2)CC1 | -8 | 1 | 34* | 4 | 6 | 2 | 8 | 0
CC(=O)Nc1cccc(C(=O)N/N=C/c2cccnc2)c1 | 0 | -3 | 6 | 12 | 6 | -2 | . | .
O=C(c1ccc(Cn2c(=S)[nH]c3ccc(Br)cc3c2=O)cc1)N1CCN(C2CCCCC2)CC1 | 0 | 0 | 4 | -1 | 5 | -3 | . | .
CCOc1ccc(NC(=S)c2ccc3ccccc3n2)cc1 | 4 | 0 | 41* | 34 | -2 | 3 | -30 | -5
COc1ccc(NC(=O)NNC(=O)c2cc3occc3n2C)c(OC)c1 | 1 | -7 | 61* | -1 | 2 | 4 | 38* | 2

Screening results as filed in PubChem BioAssay.
